Source: ChEMBL document CHEMBL1138269, “Antimicrobial lexitropsins containing amide, amidine, and alkene linking groups” (J Med Chem, 2007)
≈ marks a conversion by molar mass, not a printed value.

Key:
Type in all cases: functional
[1] = test system: Enterococcus faecalis; experiment: Antibacterial activity against Streptococcus faecalis NCTC 775
Summary of the method: (§1)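 Broth microdilution in Mueller-Hinton broth. Samples were dissolved in sterile water to 200 µg mL-1 as the working solution and doubling dilutions were made across rows. Plates were incubated at 37 °C and inspected visually, with resazurin added as growth indicator. MIC reported in µg mL-1.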

[2] = test system: Candida albicans; experiment: Antifungal activity against Candida albicans NCPF 3179
Summary of the method: (§2)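 Antifungal microdilution in Sabouraud broth. Test sample at 200 µg mL-1 working solution in sterile water was serially doubled down successive rows. Incubation was at 25 °C, followed by visual growth check and addition of resazurin indicator. Read-out is MIC in µg mL-1.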

[3] = test system: Mycolicibacterium fortuitum; experiment: Antibacterial activity against Mycobacterium fortuitum NCTC 10394; summary of the method: as §1
[4] = test system: Staphylococcus aureus; experiment: Antibacterial activity against methicillin-sensitive Staphylococcus aureus NCTC 6571; summary of the method: as §1
[5] = test system: Aspergillus niger; experiment: Antifungal activity against Aspergillus niger IMI 149007; summary of the method: as §2
[6] = Enterococcus faecalis, NCTC 775, read-out: MIC
[7] = Candida albicans, read-out: MIC
[8] = Staphylococcus aureus, NCTC 6571, read-out: MIC

Row | Structure (SMILES) | MIC [1, 6] [µg/mL] | MIC [2, 7] [µg/mL] | MIC [3] [µg/mL] | MIC [4, 8] [µg/mL] | MIC [5] [µg/mL] | MIC [1] [µg/mL] | MIC [2] [µg/mL] | MIC [4] [µg/mL]
1 | COc1cccc(/C=C/c2cccc(C(=O)Nc3cc(C(=O)Nc4cc(C(=O)NCCCN(C)C)n(C)c4)n(C)c3)c2)c1 | 25 (≈ 42.9 µM) | > 50 | > 50 | 25 (≈ 42.9 µM) | > 50 | – | – | –
2 | CC(C)c1sc(NC(=O)c2cc(NC(=O)c3cc(NC(=O)c4cc5ccccc5cn4)cn3C)cn2C)nc1C(=O)NCCN1CCOCC1 | > 50 | > 50 | > 50 | > 50 | > 50 | – | – | –
3 | CC(C)CCc1sc(NC(=O)c2cc(NC(=O)c3ccc(/C=C/c4ccc5ccccc5c4)cc3)cn2C)nc1C(=O)NCCN1CCOCC1 | > 50 | > 50 | > 50 | > 50 | > 50 | – | – | –
4 | COc1cccc(C(=N)Nc2cc(C(=O)Nc3cc(C(=O)Nc4cc(C(=O)NCCCN(C)C)n(C)c4)n(C)c3)n(C)c2)c1 | > 50 | > 50 | > 50 | 25 (≈ 41.5 µM) | 25 (≈ 41.5 µM) | – | – | –
5 | Cn1cc(NC(=O)c2cc(NC(=O)c3ccc(/C=C/c4nc5ccccc5o4)cc3)cn2C)cc1C(=O)NCCN1CCOCC1 (stereo in doubt; 72) | – | – | – | – | – | 3 (≈ 4.83 µM) | 50 (≈ 80.4 µM) | 3 (≈ 4.83 µM)
6 | CC(C)CCc1sc(NC(=O)c2cc(NC(=O)c3ccc(/C=C/c4cnc5ccccc5c4)cc3)cn2C)nc1C(=O)NCCN1CCOCC1 | > 50 | 50 (≈ 70.8 µM) | > 50 | > 50 | > 50 | – | – | –
7 | Cn1cc(NC(=O)c2cc(NC(=O)c3ccc(/C=C/c4nc5ccccc5s4)cc3)cn2C)cc1C(=O)NCCN1CCOCC1 | 25 (≈ 39.2 µM) | > 50 | > 50 | 25 (≈ 39.2 µM) | > 50 | – | – | –
8 | Cn1cc(NC(=O)c2cc(NC(=O)c3ccc(/C=C/c4ccc5ccccc5c4)cc3)cn2C)cc1C(=O)NCCN1CCOCC1 | > 50 | > 50 | > 50 | 25 (≈ 39.6 µM) | > 50 | – | – | –
9 | CC(=N)Nc1cc(C(=O)Nc2cc(C(=O)Nc3cc(C(=O)NCCN4CCOCC4)n(C)c3)n(C)c2)n(C)c1 | > 50 | > 50 | > 50 | 50 (≈ 93 µM) | 50 (≈ 93 µM) | – | – | –
10 | COc1ccc(C(=O)Nc2cc(C(=O)Nc3cc(C(=O)Nc4cn(CCCN(C)C)cn4)n(C)c3)n(C)c2)cc1 | > 50 | > 50 | > 50 | > 50 | > 50 | – | – | –
11 | CC(C)c1sc(NC(=O)c2cc(NC(=O)c3cc(NC(=O)c4cc5ccccc5cn4)cn3C)cn2C)nc1C(=O)NCCCN(C)C | 50 (≈ 74.6 µM) | 50 (≈ 74.6 µM) | 50 (≈ 74.6 µM) | 50 (≈ 74.6 µM) | > 50 | – | – | –
12 | CC(C)n1cc(NC(=O)c2cc(NC(=O)c3ccc(Cl)c(Cl)n3)cn2C)cc1C(=O)Nc1cc(C(=O)NCCCN(C)C)n(C)c1 | 50 (≈ 74.6 µM) | > 50 | > 50 | 6 (≈ 8.95 µM) | 50 (≈ 74.6 µM) | – | – | –
13 | COc1cccc(C(=N)Nc2cc(C(=O)Nc3cc(C(=O)Nc4nc(C(=O)NCCCN(C)C)c(C(C)C)s4)n(C)c3)n(C)c2)c1 | 50 (≈ 77.2 µM) | > 50 | > 50 | 13 (≈ 20.1 µM) | 50 (≈ 77.2 µM) | – | – | –
14 | CC(=N)Nc1cc(C(=O)Nc2cc(C(=O)Nc3nc(C(=O)NCCCN(C)C)c(C(C)C)s3)n(C)c2)n(C)c1 | 50 (≈ 90 µM) | > 50 | > 50 | 50 (≈ 90 µM) | 50 (≈ 90 µM) | – | – | –
15 | CN(C)CCCn1cnc(NC(=O)c2cc(NC(=O)c3cc(NC(=O)c4cc5ccccc5cn4)cn3C)cn2C)c1 | > 50 | > 50 | > 50 | > 50 | > 50 | – | – | –
16 | CC(C)n1cc(NC(=O)c2cc(NC(=N)c3ccccc3)cn2C)cc1C(=O)Nc1cc(C(=O)NCCCN(C)C)n(C)c1 | > 50 | > 50 | > 50 | 50 (≈ 83.4 µM) | > 50 | – | – | –

Row | Structure (SMILES) | MIC [1, 6] [µg/mL] | MIC [2, 7] [µg/mL] | MIC [3] [µg/mL] | MIC [4, 8] [µg/mL] | MIC [5] [µg/mL] | MIC [1] [µg/mL] | MIC [2] [µg/mL] | MIC [4] [µg/mL]
17 | COc1cccc(C(=N)Nc2cc(C(=O)Nc3cc(C(=O)Nc4nc(C(=O)NCCCN(C)C)c(CCC(C)C)s4)n(C)c3)n(C)c2)c1 | 13 (≈ 19.2 µM) | > 50 | > 50 | 3 (≈ 4.44 µM) | > 50 | – | – | –
18 | COc1cccc(C(=O)Nc2ccc(C(=O)Nc3cc(C(=O)Nc4cc(C(=O)NCCN5CCOCC5)n(C)c4)n(C)c3)cc2)c1 | > 50 | > 50 | > 50 | > 50 | > 50 | – | – | –
19 | CN(C)CCCNC(=O)c1cc(NC(=O)c2cc(NC(=O)c3cc(NC(=N)c4ccccc4)cn3C)cn2C)cn1C | > 50 | > 50 | > 50 | 50 (≈ 87.5 µM) | 50 (≈ 87.5 µM) | – | – | –
20 | CN(C)CCCNC(=O)c1cc(NC(=O)c2cc(NC(=O)c3cc(NC(=O)c4ccc(Cl)c(Cl)n4)cn3C)cn2C)cn1C | > 50 | 25 (≈ 38.9 µM) | > 50 | > 50 | 50 (≈ 77.8 µM) | – | – | –
21 | CC(=N)Nc1cc(C(=O)Nc2cc(C(=O)Nc3cc(C(=O)NCCCN(C)C)n(C)c3)n(C)c2)n(C)c1 | 50 (≈ 98.1 µM) | > 50 | > 50 | 13 (≈ 25.5 µM) | 50 (≈ 98.1 µM) | – | – | –
22 | COc1cccc(C(=O)Nc2cc(C(=O)Nc3cc(C(=O)Nc4cn(CCCN(C)C)cn4)n(C)c3)n(C)c2)c1 | > 50 | > 50 | > 50 | > 50 | > 50 | – | – | –
23 | Cn1cc(NC(=O)c2cc(NC(=O)c3ccc(/C=C/c4ccc5ccccc5n4)cc3)cn2C)cc1C(=O)NCCN1CCOCC1 | > 50 | > 50 | > 50 | 50 (≈ 79.1 µM) | > 50 | – | – | –
24 | CC(=N)Nc1cc(C(=O)Nc2cc(C(=O)Nc3cc(C(=O)NCCCN(C)C)n(C)c3)n(C(C)C)c2)n(C)c1 | 50 (≈ 93 µM) | > 50 | > 50 | 13 (≈ 24.2 µM) | 50 (≈ 93 µM) | – | – | –
25 | COc1cccc(C(=N)Nc2cc(C(=O)Nc3cc(C(=O)Nc4cn(CCCN(C)C)cn4)n(C)c3)n(C)c2)c1 | > 50 | > 50 | > 50 | > 50 | > 50 | – | – | –
26 | CC(C)CCc1sc(NC(=O)c2cc(NC(=O)c3ccc(/C=C/c4cc5ccccc5nc4Cl)cc3)cn2C)nc1C(=O)NCCN1CCOCC1 | > 50 | > 50 | > 50 | > 50 | > 50 | – | – | –
27 | Cn1cc(NC(=O)c2cc(NC(=O)c3ccc(NC(=O)c4cnc5ccccc5c4)cc3)cn2C)cc1C(=O)NCCN1CCOCC1 | > 50 | > 50 | > 50 | > 50 | > 50 | – | – | –
28 | CN(C)CCCn1cnc(NC(=O)c2cc(NC(=O)c3cc(NC=O)cn3C)cn2C)c1 | > 50 | > 50 | > 50 | > 50 | > 50 | – | – | –
29 | CC(C)c1sc(NC(=O)c2cc(NC(=O)c3cc(NC=O)cn3C)cn2C)nc1C(=O)NCCCN(C)C | 10 (≈ 18.4 µM) | 76 (≈ 140 µM) | 19 (≈ 35 µM) | 5 (≈ 9.21 µM) | 76 (≈ 140 µM) | – | – | –
30 | CC(C)CCc1sc(NC(=O)c2cc(NC(=O)c3ccc(/C=C/c4ccc5ccccc5n4)cc3)cn2C)nc1C(=O)NCCN1CCOCC1 | > 50 | > 50 | > 50 | > 50 | > 50 | – | – | –
31 | COc1cccc(C(=N)Nc2cc(C(=O)Nc3cc(C(=O)Nc4cc(C(=O)NCCN5CCOCC5)n(C)c4)n(C)c3)n(C)c2)c1 | > 50 | > 50 | > 50 | > 50 | > 50 | – | – | –
32 | COc1cccc(C(=O)Nc2nc(C(=O)Nc3cc(C(=O)Nc4cc(C(=O)NCCC(=N)N)n(C)c4)n(C)c3)c(C(C)C)s2)c1 | 13 (≈ 20.5 µM) | > 50 | > 50 | 13 (≈ 20.5 µM) | > 50 | – | – | –
